Assay results from article PMC4377161 (Molecular cancer therapeutics, 2014).
Entries after “also recorded” stand apart in the source; their conditions may differ.

Key:
[1] = test system: mutant V600EB-Raf melanoma; settings: cited from earlier work
MDA-MB-231 = experiment: MTS cell viability, MDA-MB-231 breast cancer; type: cell-based; settings: read-out: IC50, Other cancer types, 24 h
Procedure, shortened: (§1)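 Cells kept in DMEM with 1% Glutamax and 10% FBS at 37°C, 5% CO2. Seeded at 5×10^3 cells/well in 96-well plates and grown before treatment. Treated with DMSO vehicle or 0.62 to 40 µmol/L test compound for 24, 48 or 72 h. Viability read by MTS. IC50 per cell line derived from three independent experiments by curve fitting.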

MCF-7 = experiment: MTS cell viability, MCF-7 breast cancer; type: cell-based; settings: read-out: IC50, Other cancer types, 24 h
Procedure, shortened: as §1

A-549 = experiment: MTS cell viability, A-549 lung cancer; type: cell-based; settings: read-out: IC50, Other cancer types, 24 h
Procedure, shortened: as §1

LNCap = experiment: MTS cell viability, LNCap prostate cancer; type: cell-based; settings: read-out: IC50, Other cancer types, 24 h
Procedure, shortened: as §1

PC-3 = experiment: MTS cell viability, PC-3 prostate cancer; type: cell-based; settings: read-out: IC50, Other cancer types, 24 h
Procedure, shortened: as §1

HT-1080 = experiment: MTS cell viability, HT-1080 fibrosarcoma; type: cell-based; settings: read-out: IC50, Other cancer types, 24 h
Procedure, shortened: as §1

MiA PaCa-2 = experiment: MTS cell viability, MiA PaCa-2 pancreas cancer; type: cell-based; settings: read-out: IC50, Other cancer types, 24 h
Procedure, shortened: as §1

HCT-116 = experiment: MTS cell viability, HCT-116 colon cancer; type: cell-based; settings: read-out: IC50, Other cancer types, 24 h
Procedure, shortened: as §1

HT-29 = experiment: MTS cell viability, HT-29 colon cancer; type: cell-based; settings: read-out: IC50, Other cancer types, 24 h
Procedure, shortened: as §1

SW-480 = experiment: MTS cell viability, SW-480 colon cancer; type: cell-based; settings: read-out: IC50, Other cancer types, 24 h
Procedure, shortened: as §1

melanoma cells = experiment: MTS cell viability, melanoma cell lines; type: cell-based, human
Procedure, shortened: (§2)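 Melanoma lines (WM35, SbCl2, WM115, WM278.1, SK-MEL-24, 1205 Lu, UACC 903) and normal cells (FOM103 melanocytes, FF2441 fibroblasts, foreskin keratinocytes) seeded at 5×10^3 cells/well in 96-well plates. Exposed to DMSO vehicle or 0.62–40 µmol/L test compound for 24, 48 or 72 h, then MTS read. IC50 from three independent experiments per line, averaged across each group.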

normal cells = experiment: MTS cell viability, normal cells; type: cell-based, human; settings: read-out: average IC50, normal cells; average over normal cells
Procedure, shortened: as §2

UACC 903 melanoma cells = experiment: Natural product library NPL-480 primary screen, MTS; type: cell-based, human; settings: 5 µmol/L, 24 hours, UACC 903, MTS
Procedure, shortened: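 UACC 903 cells plated at 5×10^3 per well in 96-well plates for 24 h. Each library compound, from 10 mM DMSO stocks, added at 5 µmol/L final for 24 h. Viability read by MTS. Screen run three times and averaged.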

[2] = test system: UACC 903 and 1205 Lu cells; experiment: Apo-ONE caspase-3/7 apoptosis assay; type: cell-based, human; settings: longer exposure
[3] = test system: UACC 903 and 1205 Lu cells; experiment: Cell cycle analysis, propidium iodide FACS; type: cell-based, human; settings: 24 hours leelamine treatment, propidium iodide stained UACC 903 and 1205 Lu cells
PI3K/Akt pathway = experiment: Western blot of pathway signaling, PI3K/Akt; type: cell-based, human; settings: 3 to 6 µmol/L for 3 to 24 hours, UACC 903 and 1205 Lu
Procedure, shortened: (§3)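 1.5×10^6 melanoma cells plated in 100 mm dishes. After 48 h, treated with 3–6 µmol/L test compound for 3 to 24 h, then lysed in RIPA and immunoblotted with ECL detection; α-enolase as loading control. Probes: MAPK, phospho-Erk1/2 (Thr202/Tyr204) and total Erk1/2; PI3K/Akt, phospho-Akt (Ser473), total Akt, phospho-PRAS40 (Thr246), phospho-p70S6K (Thr389); STAT3, phospho-Stat3 (Tyr705), total Stat3.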

MAPK pathway = experiment: Western blot of pathway signaling, MAPK; type: cell-based, human; settings: 3 to 6 µmol/L for 3 to 24 hours, UACC 903 and 1205 Lu
Procedure, shortened: as §3

STAT3 pathway = experiment: Western blot of pathway signaling, STAT3; type: cell-based, human; settings: UACC 903 and 1205 Lu
Procedure, shortened: as §3

[4] = test system: UACC 903 xenografted melanoma tumors; experiment: Xenograft tumor growth, UACC 903; type: in vivo, Athymic Nude-Foxn1nu mice; settings: UACC 903 xenograft, 5–7.5 mg/kg i.p. daily, versus DMSO vehicle control
Procedure, shortened: (§4)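 Female Athymic Nude-Foxn1nu mice, 3–4 weeks old, injected s.c. above both rib cages with 1×10^6 UACC 903 or 1205 Lu cells in 0.2 mL DMEM with 10% FBS and 1% Glutamax. At day 6, with 50–75 mm3 tumors, mice randomized (5 mice/group, 2 tumors/mouse). Dosed i.p. daily for 3–4 weeks with DMSO vehicle or […] test compound, depending on cell line. Tumor size and body weight measured every 2 days.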

[5] = test system: 1205 Lu xenografted melanoma tumors; experiment: Xenograft tumor growth, 1205 Lu; type: in vivo, Athymic Nude-Foxn1nu mice; settings: 1205 Lu xenograft, 5–7.5 mg/kg i.p. daily, versus DMSO vehicle control
Procedure, shortened: as §4

[6] = test system: preexisting xenografted melanoma tumors; experiment: Xenograft tumor growth and body weight, UACC 903 or 1205 Lu; type: in vivo, Athymic Nude-Foxn1nu mice
Procedure, shortened: as §4

Toxicity assessment = type: in vivo; settings: Swiss Webster mice; for blood markers of major organ function (ALP, ALT, AST, CK, CREA, GLU): 10 mg/kg i.p. daily
Procedure, shortened: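 Swiss Webster mice (n=5) given 5 or 10 mg/kg test compound i.p. daily for 22 days and weighed daily. At termination, blood taken by cardiac puncture into lithium heparin serum separator tubes for ALP, ALT, AST, CK, creatinine and glucose. On day 22 liver, spleen, kidney, intestine, lung and heart were formalin-fixed, paraffin-embedded, H&E stained and examined microscopically.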

UACC 903 tumors = experiment: Size and time matched tumors, Ki-67 immunohistochemistry; type: in vivo, nude mice; settings: day 11, UACC 903 tumors, 7.5 mg/kg i.p. daily from day 6
Procedure, shortened: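 Nude mice injected s.c. with 2.5×10^6 UACC 903 cells. From day 6, dosed i.p. daily to day 15 with DMSO vehicle or 7.5 mg/kg test compound. Size- and time-matched tumors harvested at days 11, 13 and 15 and immunostained with mouse anti-human Ki-67. Positive cells scored as % of total cells, ≥6 tumors, 4–6 fields each.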

pAkt (Ser473) = experiment: Western blot of size and time matched tumor lysates, pAkt; type: in vivo, nude mice; settings: days 11, 13 and 15, 7.5 mg/kg i.p. daily from day 6, versus DMSO
Procedure, shortened: (§5)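 Same size- and time-matched UACC 903 s.c. tumors in nude mice: 7.5 mg/kg test compound or DMSO vehicle given i.p. daily from day 6. Lysates from tumors harvested at days 11, 13 and 15 immunoblotted for pAkt (Ser473) or pStat3 (Tyr705), compared with vehicle-treated tumors.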

pStat3 (Tyr705) = experiment: Western blot of size and time matched tumor lysates, pStat3; type: in vivo, nude mice; settings: days 11, 13 and 15, 7.5 mg/kg i.p. daily from day 6, versus DMSO
Procedure, shortened: as §5

cannabinoid receptor CB1 = settings: cited from earlier work
G-protein activity = settings: cited from earlier work

Structure (SMILES): CCCS(=O)(=O)Nc1ccc(F)c(C(=O)c2c[nH]c3ncc(-c4ccc(Cl)cc4)cc23)c1F [Zelboraf]
- progression-free survival [1]: 6.2 months
- partial or complete anti-tumor response rate ([1]; patients having mutant V600EB-Raf, first 2-month treatment cycle): approximately 80%

Structure (SMILES): CC(C)c1ccc2c(c1)CC[C@H]1[C@](C)(CN)CCC[C@]21C [leelamine, Dehydroabietylamine]
- IC50 (MDA-MB-231): 5.82 ± 0.87 µM
- IC50 (MCF-7): 7.12 ± 1.3 µM
- IC50 (A-549): 8.81 ± 0.82 µM
- IC50 (LNCap): 10.9 ± 0.23 µM
- IC50 (PC-3): 5.41 ± 2.6 µM
- IC50 (HT-1080): 4.01 ± 0.27 µM
- IC50 (MiA PaCa-2): 4.69 ± 0.37 µM
- IC50 (HCT-116): 4.8 ± 0.5 µM
- IC50 (HT-29): 5.95 ± 1.23 µM
- IC50 (SW-480): 1.55 ± 0.33 µM
- fold more effective at inhibiting cultured melanoma cell survival than normal cells (melanoma cells; melanoma cells versus normal cells, average): 4.5 fold
- IC50 (melanoma cells; read-out: average IC50, cultured melanoma cells, average over melanoma cells): 2 µM
- IC50 (normal cells): 9.3 µM
- decrease in cell viability (UACC 903 melanoma cells): approximately 95%
- increase in apoptosis [2]: 600%
- cell cycle distribution [3]: increase in the sub-G0/G1 and G0/G1 cell populations, with a corresponding decrease in the S-phase population
- signaling through PI3K pathway (PI3K/Akt pathway): Decreased signaling
- signaling through MAPK pathway (MAPK pathway): Decreased signaling
- signaling through STAT3 pathway (STAT3 pathway; 3 to 6 µmol/L for 3 to 24 hours): Decreased signaling
- time from which inhibition of STAT3 pathway occurred (STAT3 pathway; 3 to 6 µmol/L): ≥ 12 h
- reduction of tumor volume [4]: 61%
- reduction of tumor volume [5]: 57%
- inhibition of growth of preexisting xenografted melanoma tumors, average ([6]; average of UACC 903 and 1205 Lu xenografts, i.p. daily for 3 to 4 weeks): 60%
- animal body weight ([6]; xenograft-bearing nude mice, leelamine i.p. daily versus DMSO control): no significant differences
- blood markers of major organ function (ALP, ALT, AST, CK, CREA, GLU) (Toxicity assessment; after 22 days, 10 mg/kg): No significant differences; also recorded: negligible toxicity
- blood markers of major organ function (ALP, ALT, AST, CK, CREA, GLU) (Toxicity assessment; after 22 days, listed as Leelamine, 10 mg/kg): without affecting
- histological examination of H&E stained vital organ sections (cellular morphology or overall structure) (Toxicity assessment; 10 mg/kg, after 22 days, liver, spleen, kidney, intestine, lung, heart, 10 mg/kg): no change; also recorded: no differences
- body weights (Toxicity assessment; 5 or 10 mg/kg i.p. daily, 22 days): No significant difference
- reduction in proliferating cells (Ki-67) (UACC 903 tumors): 50%
- active pAkt (Ser473) in tumor lysates (pAkt (Ser473)): decreased; also recorded: inhibition
- pStat3 (Tyr705) in tumor lysates (pStat3 (Tyr705)): decreased; also recorded: inhibition
- binding to the cannabinoid receptor CB1 (cannabinoid receptor CB1): weakly binding
- stimulation of G-protein activity (G-protein activity): not stimulating
